Data set [1] is classed as in vivo, mouse. In a few lines:
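An ileal segment of 2–3 cm was perfused open-loop at 0.2 ml/min, with or without GF120918 (4 μM) in the perfusate. Collected mesenteric blood was analysed by C18 HPLC with fluorescence detection (ex 268/em 347 nm). Metabolite is expressed relative to parent drug.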

Data set [2] concerns ileum of TgCYP3A4/hPXR mice. The experiment in a line: In situ intestinal perfusion with mesenteric blood sampling, TgCYP3A4/hPXR mice. It is filed as in vivo, mouse. The settings on record: for increase in intestinal permeability for darunavir: GF120918 4 μM in perfusate.
The conditions of data set [3]: concomitant administration of sulforaphane, humans; cited from earlier work.

Like-named read-outs stand apart in the source and are kept apart here.

Consider `CC(C)(O)CN(C[C@@H](O)[C@H](Cc1ccccc1)NC(=O)O[C@H]1CO[C@H]2OCC[C@H]21)S(=O)(=O)c1ccc(N)cc1` [R426857], for which the “concentration of R426857 relative to darunavir in mesenteric blood” value in data set [1] (TgCYP3A4/hPXR mice, perfusion without GF120918) is “less than 0.8%”. For the same compound, the “relative amount of R426857 to darunavir in mesenteric blood” value in data set [1] (perfused with GF120918, rifampicin-treated TgCYP3A4/hPXR mice) worked out at 3.1%; in data set [1] (perfused with GF120918, untreated TgCYP3A4/hPXR mice) it was 1.6%. Regarding `Nn1nnc2ccccc21` [aminobenzotriazole], in data set [2] (rifampicin-treated TgCYP3A4/hPXR mice, aminobenzotriazole 100 μM in perfusate), the “effect on intestinal permeability for darunavir” value is on record as “did not increase”.

For `C[S+]([O-])CCCCN=C=S` (stereo not shown) [sulforaphane], the “effect on rifampicin-caused decrease of midazolam AUC” value in data set [3] is “did not reduce”. As for `COc1cc2c(cc1OC)CN(CCc1ccc(NC(=O)c3cccc4c(=O)c5cccc(OC)c5[nH]c34)cc1)CC2` [GF120918, N-(4-[2-(1,2,3,4-tetrahydro-6,7-dimethoxy-2-isoquinolinyl)ethyl]-phenyl)-9,10-dihydro-5-methoxy-9-oxo-4-acridine carboxamide], the “increase in intestinal permeability for darunavir” value in data set [2] (TgCYP3A4/hPXR mice not treated with rifampicin, darunavir 100 μM in FaSSIF, p < 0.05) stood at 56%; in data set [2] (rifampicin-treated TgCYP3A4/hPXR mice (10 mg/kg, 3 days), p<0.05), 400%.

The record behind these values is publication PMC3594649 (Molecular pharmaceutics, 2013).
